Compound activity deposited in PubChem BioAssay by several laboratories.
MT1-MMP txn act = activates MT1-MMP transcription; HT1080 MT1-MMP promoter luciferase reporter, luminescence, overnight; hits give high values; activation factor at 10 µM; actives 0.16% (n = 86,000); AID 750;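 active = activation factor of at least 2 for MT1-MMP transcription at 10 µM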
Jurkat viability = reduces viability or proliferation of Jurkat cells; inhibition, % at 4 µM; Jurkat E6.1 viability, ATP luminescence, 48 h; actives 1.2% (n = 56,000); AID 463;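 active = inhibition above the mean inhibition of all tested compounds plus 3 SD, cut at about 28% in these data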
RORa activator = activators of human nuclear receptor RORA; activation, % at 10 µM; CHO-K1 Gal4-RORA LBD luciferase reporter, luminescence; percent increase over mock-subtracted basal signal; actives 1.5% (n = 65,000);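 active = activation above the mean of all tested compounds plus 3 SD, cut at about 49% in these data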;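 note: 0% = DMSO-treated RORA cells and 100% = added signal equal to DMSO minus mock-transfected cells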
SF1 activator = activates the human nuclear receptor SF-1. CHO-K1 Gal4-SF-1 LBD luciferase reporter; % increase over DMSO SF-1-specific signal. activation, % at 10 µM. actives 1.9% (n = 65,000). AID 522. Q13285;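 active = activation above the mean activation of all tested compounds plus 3 SD, cut at about 50% in these data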
Target sequence (Q13285 whole entry, looked up, the tested form may be a part): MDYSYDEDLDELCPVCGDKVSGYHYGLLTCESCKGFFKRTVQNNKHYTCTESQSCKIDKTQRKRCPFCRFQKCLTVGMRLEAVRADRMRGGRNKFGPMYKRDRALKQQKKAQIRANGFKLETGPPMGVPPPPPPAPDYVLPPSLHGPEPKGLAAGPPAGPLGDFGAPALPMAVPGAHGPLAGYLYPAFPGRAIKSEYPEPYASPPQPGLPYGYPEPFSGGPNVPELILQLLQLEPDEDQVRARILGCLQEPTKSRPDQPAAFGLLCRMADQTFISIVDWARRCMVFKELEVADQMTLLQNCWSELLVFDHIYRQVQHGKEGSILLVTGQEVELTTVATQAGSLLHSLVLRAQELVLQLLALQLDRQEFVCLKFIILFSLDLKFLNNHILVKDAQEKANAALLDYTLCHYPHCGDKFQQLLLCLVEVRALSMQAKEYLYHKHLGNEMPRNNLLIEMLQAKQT
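material = CHO-K1 cells with Gal4–hSF-1 LBD chimera plus Gal4-driven luciferase | compound = 10 µM single point, 1% DMSO | incubation = 20 h compound exposure at 37 °C after 1 h cell settling | measured by = SteadyLite luciferase luminescence | evaluation = percent activation relative to DMSO median and mock-transfected background | control set = DMSO negative control and −SF1 background wells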
HEK293 NFkB inh = inhibitors of the PMA/ionomycin-induced NF-kB reporter in HEK293 cells | HEK-293 NF-kB luciferase reporter, luminescence | actives 0.21% (n = 62,000) | inhibition, % at 3 µM;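 active = inhibition above the mean of all tested compounds plus 3 SD, cut at about 40% in these data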;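 note: 0% = stimulated DMSO wells and 100% = 10 µM reference inhibitor 5653914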
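Reagent: PMA plus ionomycin mix as NF-kB-activating stimulus. Assay system: NF-kB luciferase reporter HEK-293 cells. Technique: luminescence from luciferase substrate reagent. Incubation: 1 h compound pre-incubation, 16 h PMA/ionomycin at 37 °C. Benchmarks: DMSO only as uninhibited control, 10 µM reference inhibitor as full inhibition. Repeats: tested once.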
* hit, by the source's call; . = no result given. Shown are actives, neighbours in structure and some others; about 2.9% of the full set was active somewhere.

SMILES	MT1-MMP txn act	Jurkat viability	RORa activator	SF1 activator	HEK293 NFkB inh
Nc1c(C(=O)Nc2ccc3c(c2)OCCO3)nnn1CCc1ccccc1	1.1	80*	142*	92*	16
CC(=O)Nc1ccc2c(c1)OCCO2	1.2	.	.	.	.
Cc1ccc(-n2ncc3c(NCc4ccco4)ncnc32)c(C)c1	1.1	5	20	-24	-7
CCCS(=O)(=O)N1CCCC(C(=O)N2CCN(C(=O)OCC)CC2)C1 (stereo not drawn)	1	2	2	1	10
Cc1cc(C)cc(C(=O)N2CC(C)OC(C)C2)c1 (stereo not drawn)	0.9	.	.	.	.
Cc1nn(-c2nc3ccccc3[nH]2)c(N)c1-c1ccccc1	1.8	-2	54*	31	-77
Nc1nc(-c2cccs2)cs1	1.4	.	.	.	.
O=C(c1ccc2c(c1)OCCCO2)c1cccs1	1.4	1	22	54*	-40
CC(C)c1ccc(NC(=O)c2ccc(Br)o2)cc1	1	.	.	.	.
O=C(O)c1cccc(OCc2ccccc2Cl)c1	1.3	8	24	80*	-8
CCOc1ccc(OCc2cccc(C(=O)N3CCCC3)c2)cc1	0.5	-1	-2	-14	-3
Clc1ccc(-n2ncc3c(NCCCn4ccnc4)ncnc32)cc1	1.8	.	12	47	.
CCOC(=O)c1[nH]c(C)c(C(=O)Nc2ccc(C)c(C)c2)c1C	1.1	13	11	42	-6
Cc1ccc2c(CC(=O)N3CCc4ccccc43)coc2c1	1.4	-7	48	87*	-12
CCCN1C(=O)/C(=C2\SC(N3CCCCC3)=NC2=O)c2ccccc21	1.6	4	65*	81*	-15
C=C(C)CSc1nncn1/N=C/c1ccc(OC)cc1	1.9	-4	49*	55*	-7
CS(=O)c1nc(-c2ccc(Br)cc2)cc(-c2ccccc2)c1C#N (stereo not drawn)	1	100*	-58	-61	25
Cc1ccccc1-c1noc(-c2cccs2)n1	1.4	6	39	53*	2
Cc1ccc(OCC(=O)N2CCCCC2)c(Br)c1	1.3	1	54*	57*	4
COc1ccc(S(=O)(=O)N2CCCN(S(=O)(=O)c3ccc(OC)cc3C)CC2)c(C)c1	.	-5	-1	1	11
CC(=O)/C=C(\C)NCCNc1c(F)c(F)c(CO)c(F)c1F	0.9	.	-18	-6	.
C=CCNc1oc(-c2cccs2)nc1C#N	1.2	.	.	.	.
O=C(Nc1ccon1)c1ccc(Cl)s1	1.1	2	1	8	9
CC1(C)CC(=O)c2cnc(N)nc2C1	2.4*	.	.	.	.
Cc1c(C(=O)Nc2ccccn2)oc2ccccc12	1	2	40	69*	-32
SMILES	MT1-MMP txn act	Jurkat viability	RORa activator	SF1 activator	HEK293 NFkB inh
COc1ccc(N=Cc2c(O)[nH]c3ccccc23)cc1	1.3	.	.	.	.
O=C(COc1ccc2ccccc2c1CN1CCOCC1)N1CCc2ccccc21	1	13	-27	-10	14
CCOC(=O)c1[nH]c2ccc(C)cc2c1N	1.7	.	12	73*	.
Cc1ccc2nc(Cc3ccc(N)cc3)oc2c1	1.6	-2	39	68*	-17
CCCCc1c(C)c2ccc(OCC(C)=O)cc2oc1=O	1.3	.	20	74*	.
CCCC(=O)Nc1nc2ccc(S(=O)(=O)N3CCCCC3)cc2s1	1.1	79*	34	45	27
Cc1nc(SCC(=O)N2CCc3ccccc32)n[nH]1	1.1	.	.	.	.
CCN(CC)S(=O)(=O)c1ccc(Br)c(OC)c1	1.3	0	5	-9	3
Cc1ccc(NC(=O)C2CCN(C(=O)NC3CCCCC3)CC2)cc1Cl	1	-4	2	1	13
CCn1c(C)nc2cc(C(=O)OC(C(F)(F)C(F)F)C(F)(F)C(F)F)ccc21	2.2*	1	-12	-23	9
CCc1ccc(CNc2ccc(O)cc2)cc1	1.2	38*	-29	0	0
CCOC(=O)C1CCN(CC(=O)Nc2c(C(=O)OC)[nH]c3ccc(Cl)cc23)CC1	1	44*	28	-13	16
Cc1sc2nc3n(c(=O)c2c1C)CCCS3	1.2	-6	-2	-13	11
Cc1ccc(-c2nc3ccc(NS(=O)(=O)c4ccccc4)cc3[nH]2)o1	1.5	.	.	.	.
Cc1cc(NC(=O)c2ccc3c(c2)OCO3)no1	1	-8	30	60*	-28
Cc1cccc(OCC(=O)Nc2cc(C)c(C)cc2O)c1	1	1	-8	-23	-7
CC(=O)Nc1nc(-c2cccs2)cs1	1.4	4	16	3	3
CCCc1cc(C(=O)Nc2ccccc2SC)no1	1.5	4	1	56*	14
Cn1c(CSc2ccccc2)c(C#N)c2ccccc21	1.7	-7	61*	27	-13
O=C(Nc1cnc2ccccc2c1)c1cccnc1	1	-8	58*	75*	-9
CC1(C)CC(=O)c2cnc(N3CCN(c4ccccc4)CC3)nc2C1	1.2	-10	4	1	3
COC(=O)C1=C(CCc2ccccc2)NC(=O)NC1c1ccc(Cl)cc1 (stereo not drawn)	1.1	.	.	.	.
CC(C)CC(=O)Nc1ccc2oc(-c3ccncc3)nc2c1	1.4	0	35	55*	4
CC(C)[C@H](NC(=O)OC(C)(C)C)c1nnc(SCC(=O)Nc2ccc(Br)cc2)o1	1	15	6	8	19
O=C(c1ccco1)N1CCn2c1nc1ccccc12	1.7	8	62*	41	2
CCC(c1nnnn1CS(=O)(=O)c1ccc(C)cc1)N1CCN(c2nc3ccccc3s2)CC1 (stereo not drawn)	1	-3	9	13	24
CC(C)c1ccc(C(=O)CSc2ncn[nH]2)cc1	1.4	-8	53*	53*	10
COc1ccc(OC)c(N=c2oc3cc(O)ccc3cc2C(N)=O)c1	1	-4	68*	43	3
O=C(NCc1ccccc1)N(Cc1nc2ccccc2c(=O)[nH]1)C1CCCC1	1	6	4	17	22
CCn1c(SCC(=O)Nc2ccc(C(C)=O)cc2)nc2ccccc21	1.4	0	62*	65*	10
